Reference: ChEMBL document CHEMBL2034868, “Synthesis of methoxylated goniothalamin, aza-goniothalamin and γ-pyrones and their in vitro evaluation against human cancer cells” (Bioorg Med Chem, 2012)

What was measured:
[1] = test system: NCI-H460; experiment: Growth inhibition of human NCI-H460 cells after 48 hrs by sulforhodamine B assay; assay type: functional
Procedure, shortened: (§1)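 Cells in 96-well plates were exposed for 48 h at 37 °C in 5% CO2 to compounds at 0.25, 2.5, 25 and […] in DMSO/RPMI. Doxorubicin was the positive control at […]. Cells were then fixed with 50% trichloroacetic acid and stained with sulforhodamine B, with protein read at 540 nm. TGI (the concentration where T = T0) was taken by non-linear regression of each cell line's concentration-response curve.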

[2] = test system: 786-0; experiment: Growth inhibition of human 786-0 cells after 48 hrs by sulforhodamine B assay; assay type: functional; procedure, shortened: as §1
[3] = Growth inhibition of human NCI/ADR cells after 48 hrs by sulforhodamine B assay; assay type: functional; procedure, shortened: as §1
[4] = test system: OVCAR-3; experiment: Growth inhibition of human OVCAR3 cells after 48 hrs by sulforhodamine B assay; assay type: functional; procedure, shortened: as §1
[5] = test system: MCF7; experiment: Growth inhibition of human MCF7 cells after 48 hrs by sulforhodamine B assay; assay type: functional; procedure, shortened: as §1
[6] = test system: HT-29; experiment: Growth inhibition of human HT-29 cells after 48 hrs by sulforhodamine B assay; assay type: functional; procedure, shortened: as §1
[7] = test system: U-251; experiment: Growth inhibition of human U251 cells after 48 hrs by sulforhodamine B assay; assay type: functional; procedure, shortened: as §1
[8] = Growth inhibition of human HaCaT cells after 48 hrs by sulforhodamine B assay; assay type: cell-based; procedure, shortened: as §1

Structure (SMILES)	GI [1] [µM]	GI [2] [µM]	GI [3] [µM]	GI [4] [µM]	GI [5] [µM]	GI [6] [µM]	GI [7] [µM]	TGI at 48 h [8] [µM]
COc1ccc(C2CC(=O)C=CO2)cc1 (stereo not drawn)	192.8	197	419.6	248.6	172.9	203.4	226.1	264
COc1cc(/C=C/C2CC=CC(=O)O2)cc(OC)c1OC (racemic)	28.8	18.5	35.1	44.9	15.3	18.8	25.1	21.6
COc1ccc(C2CC(=O)C(Br)=CO2)cc1 (stereo not drawn)	117.7	33.4	52.9	113.5	42.2	69	46.4	164
COc1ccc(/C=C/C2CC=CC(=O)O2)cc1OC (racemic)	14.6	10.9	11.6	16.8	7.8	17.2	23.9	63
COc1cc(/C=C/C2CC(=O)C=CO2)cc(OC)c1OC (stereo not drawn)	127.3	125	223.2	85.4	149.4	134.5	101.8	155
COc1ccc(/C=C/C2CC=CC(=O)O2)cc1 (racemic)	28.3	21.6	17.3	61.5	25.5	33.7	20.6	58.8
O=C1C=CCC(/C=C/c2ccc(C(F)(F)F)cc2)O1 (racemic)	476.9	44.5	54.8	167.2	51	36.2	36.8	69.7
COc1ccc(/C=C/C2CC=CC(=O)N2)cc1 (stereo not drawn)	>1090.4	>1090.4	841.7	786.8	>1090.4	>1090.4	981.3	> 1090
COc1ccc(/C=C/C2CC=CC(=O)O2)c(OC)c1 (racemic)	6	4.1	8.8	5.6	5.4	6.6	4.6	15.8
COc1ccc(C2CC(=O)C(I)=CO2)cc1 (stereo not drawn)	74.6	27	39.7	38.2	43.2	24.4	24.4	53.3
O=C1C=CCC(/C=C/c2ccccc2C(F)(F)F)O1 (racemic)	241.5	52.3	75.5	295.6	50.4	71.7	43.4	82.7
COc1cc(/C=C/C2CC=CC(=O)O2)cc(OC)c1 (racemic)	9	10.6	8.9	19.1	9.5	8.2	8.1	8.8
COc1ccc(/C=C/C2CC(=O)C=CO2)cc1 (stereo not drawn)	149.4	191.5	239.3	87.4	155.5	203.9	151.9	144
COc1cc(OC)c(OC)cc1/C=C/C1CC=CC(=O)O1 (racemic)	9.8	6	9.4	7.2	3.8	15.9	11.5	46.9
O=C1C=CC[C@H](/C=C/c2ccccc2)O1 [GONIOTHALAMIN]	13.6	14.8	8	14.2	12.7	13.9	13.7	27.7
COc1cc(/C=C/C2CC=CC(=O)N2)cc(OC)c1OC (stereo not drawn)	>864.1	>864.1	>864.1	>864.1	>864.1	>864.1	>864.1	> 864
